The values below come from ChEMBL document CHEMBL3804788, “The design of 8-hydroxyquinoline tetracyclic lactams as HIV-1 integrase strand transfer inhibitors” (Eur J Med Chem, 2016).

Converted amounts (≈) assume the structure as drawn.

By CC50 is commonly meant the concentration that lowers cell viability or growth by half. High values mean lower toxicity to the cells, low ones greater toxicity to the cells. For orientation: half-life means how long it takes for the measured level to halve. The low end stands for fast loss, the high end for slow loss. As a reminder, the Papp is a coefficient for how fast a substance crosses the barrier. For orientation: bioavailability means the share of a dose that reaches the circulation, judged against a reference dose that is usually intravenous. Low values mean little systemic uptake, high ones much systemic uptake. What is called solubility is the dissolved amount per volume that the medium holds. Read a low solubility as a poorly soluble substance.

In data set [1] the test system is Human immunodeficiency virus type 1 integrase (Human immunodeficiency virus 1), Q7ZJM1 [G140S,Q148H]. Kind of data set: Inhibition of pseudotype HIV1 integrase G140S/Q148H double mutant strand transfer activity in HIV1 infected human CIP4 cells assessed as ratio of IC50 for pseudotype HIV1 integrase G140S/Q148H double mutant strand transfer activity to IC50 for pseudotype HIV1 integrase strand transfer activity after 2 days by luciferase reporter gene assay. It is filed as cell-based. (A reporter such as luciferase makes a cellular process visible.)

Data set [2] relates to Human immunodeficiency virus type 1 integrase (Human immunodeficiency virus 1), Q7ZJM1 [Q148K]. The experiment in a line: Inhibition of pseudotype HIV1 integrase Q148K mutant strand transfer activity in HIV1 infected human CIP4 cells assessed as ratio of IC50 for pseudotype HIV1 integrase Q148K mutant strand transfer activity to IC50 for pseudotype HIV1 integrase strand transfer activity after 2 days by luciferase reporter gene assay. Format: cell-based.

The nature of data set [3]: Cytotoxicity against human CIP4 cells. Format: cell-based.
The target of data set [4] is Human immunodeficiency virus type 1 integrase (Human immunodeficiency virus 1) (UniProt Q7ZJM1). The experiment in a line: Ratio of IC50 for pseudotype HIV1 integrase strand transfer activity in presence of 40% human serum albumin to IC50 for pseudotype HIV1 integrase strand transfer activity. In short, it runs like this: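 Single-round assay with a self-inactivating pseudotyped HIV (PHIV) lentiviral luciferase vector. CIP4 cells (2 × 10^4/well) were infected with enough PHIV to give about 50,000 relative light units. Cells were incubated 2 days with compound at varying concentrations, with or without 40% human serum albumin. Infection was read as luciferase luminescence (Steady-Glo). Serum shift is the IC50 with albumin divided by the IC50 without.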

The nature of data set [5]: Half life in iv or po dosed beagle dog by LC-MS/MS analysis. The note with it: in vivo. It is filed as ADME, organism-based, Canis lupus familiaris.
In the next data set the test system is Canis familiaris. The experiment in a line: Total clearance in iv or po dosed beagle dog after 24 hrs by LC-MS/MS analysis relative to hepatic blood flow. Format: ADME, organism-based, Canis lupus familiaris, Liver. Particulars: in vivo.
Data set [6] in a line: Total clearance in Sprague-Dawley rat at 1 mg/kg, iv or 5 mg/kg, po after 24 hrs by LC-MS/MS analysis. Format: ADME, organism-based. The note with it: in vivo.
Data set [7] in a line: Apparent permeability of compound. Format: physicochemical. The note with it: not told.
Data set [8] is described as follows: Half life in Sprague-Dawley rat at 1 mg/kg, iv or 5 mg/kg, po by LC-MS/MS analysis. It is filed as ADME, organism-based. The note with it: in vivo.
Another data set has as its system Rattus norvegicus. The experiment in a line: Total clearance in Sprague-Dawley rat at 1 mg/kg, iv or 5 mg/kg, po after 24 hrs by LC-MS/MS analysis relative to hepatic blood flow. Format: ADME, organism-based, Liver. Particulars: in vivo.
Data set [9] is described as follows: Oral bioavailability in Sprague-Dawley rat at 5 mg/kg after 24 hrs by LC-MS/MS analysis. Format: ADME, organism-based. The note with it: in vivo.
Data set [10] can be described thus: Intrinsic aqueous solubility of compound by chemiluminescent nitrogen detection method. It is filed as physicochemical. Particulars: buffer.
Data set [11] is described as follows: Total clearance in iv or po dosed beagle dog after 24 hrs by LC-MS/MS analysis. Format: ADME, organism-based, Canis lupus familiaris. Particulars: in vivo.
Data set [12] can be described thus: Oral bioavailability in beagle dog after 24 hrs by LC-MS/MS analysis. The note with it: in vivo. Format: ADME, organism-based, Canis lupus familiaris.

For `NC(=O)c1c2c(c(O)c3ncc(Cc4cccc(Cl)c4F)cc13)C(=O)N1CCCC[C@@H]21`, the figures for the Ratio IC50 in [1] and in data set [2] were 3.7 and 0.1, respectively. Further, the CC50 in [3] stood at 5.18 µM.
The like results for `N#Cc1c2c(c(O)c3ncc(Cc4cccc(Cl)c4F)cc13)C(=O)N1CCC[C@H]1C2` were, in that order, 2.8, 1.4 and 50 µM.
The like results for `N#Cc1c2c(c(O)c3ncc(Cc4cccc(Cl)c4F)cc13)C(=O)N1CCC[C@H]21` were, in that order, 456, 216 and 7.27 µM.
For `O=C1c2c(cc3cc(Cc4cccc(Cl)c4F)cnc3c2O)CN2CCCN12`, the Ratio IC50 turned out to be 2.3 in data set [1], 0.4 in [2] and 9 in data set [4].
For `NC(=O)c1c2c(c(O)c3ncc(Cc4cccc(Cl)c4F)cc13)C(=O)N1CCCC[C@H]21`, the half-life in [5] was 11.8 h; in data set [8], 7.2 h. For the same compound, the Ratio IC50 was 2.8 in data set [1] and 1.4 in [2]. Also, the CL came to 5% in the data set on Canis familiaris and 2% in the data set with Rattus norvegicus. Also, the clearance in data set [6] was 1.4 mL/min/kg; in data set [11] it was 2.8 mL/min/kg. Besides, in [7], the Papp was determined as 6 ×10⁻⁶ cm/s. Also, the bioavailability in [9] came to 2%; in data set [12], 14%. This compound also returned a solubility in data set [10] of 25 µM (≈ 11 µg/mL). The compound further returned a CC50 in [3] of 24.4 µM.
As for `N#Cc1c2c(c(O)c3ncc(Cc4cccc(Cl)c4F)cc13)C(=O)N1CCC[C@@H]21`, the Ratio IC50 is 131 in data set [1] and 31 in data set [2]. This compound came in with a CC50 in [3] of 1.83 µM.
On to `NC(=O)c1c2c(c(O)c3ncc(Cc4cccc(Cl)c4F)cc13)C(=O)N1CCC[C@H]1C2`, for which the Ratio IC50 was 2.6 in data set [1] and 0.6 in [2]. Besides, in [3], the midpoint of cytotoxicity, the CC50, lay at 36.8 µM.
On to `N#Cc1c2c(c(O)c3ncc(Cc4cccc(Cl)c4F)cc13)C(=O)N1CCCC[C@@H]21`, for which the Ratio IC50 was 93 in data set [1] and 17 in data set [2]. Also, in data set [3], the midpoint of cytotoxicity, the CC50, lay at 3.36 µM.
`O=C(NCc1ccc(F)cc1)c1cn2c(c(O)c1=O)C(=O)N1CCCO[C@H]1C2`: the Ratio IC50 in [2] was 2.4.
`N#Cc1c2c(c(O)c3ncc(Cc4cccc(Cl)c4F)cc13)C(=O)N1CCCN1C2`: the Ratio IC50 turned out to be 8 in data set [1], 1.3 in data set [2] and 188 in data set [4].
Take `N#Cc1c2c(c(O)c3ncc(Cc4cccc(Cl)c4F)cc13)C(=O)N1CCC[C@@H]1C2`: the Ratio IC50 in data set [1] amounted to 1.5; in [2] it was 0.8. In data set [3], this compound gave a CC50 of 12.8 µM.
The corresponding values for `N#Cc1c2c(c(O)c3ncc(Cc4cccc(Cl)c4F)cc13)C(=O)N1CCCC[C@H]21` are 17, 8.8 and 7.05 µM.
The corresponding values for `NC(=O)c1c2c(c(O)c3ncc(Cc4cccc(Cl)c4F)cc13)C(=O)N1CCC[C@@H]1C2` are 0.4, 0.6 and 21.1 µM.
Turning to `Cn1c(=O)c(C(=O)NCCO)c(O)c2ncc(Cc3ccc(F)cc3)cc21`, in data set [2], the Ratio IC50 was found to be 40.
